Experimental data taken from ChEMBL document CHEMBL2346593, “Novel adamantyl cannabinoids as CB1 receptor probes” (J Med Chem, 2013).
Calls of active or inactive are those of the source.

Tests used:
Cannabinoid receptor 2 [1] = molecular target: Cannabinoid receptor 2 (Mus musculus, UniProt P47936); assay: Displacement of [3H]CP-55940 from mouse CB2 receptor expressed in mouse spleen membrane by competitive binding assay; format: cell membranes
Summary of the method: (§1)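 Competition-equilibrium binding against [3H]CP-55,940 in rat brain membranes (CB1), mouse spleen membranes (mCB2), or membranes of HEK293 cells expressing hCB2. IC50 was obtained by nonlinear regression and converted to Ki. Ki is the mean of three independent experiments, each run in duplicate.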

[2] = Selectivity ratio of Ki for mouse CB2 receptor to Ki for rat CB1 receptor
Cannabinoid receptor 1 [3] = molecular target: Cannabinoid receptor 1 (Rattus norvegicus, UniProt P20272); assay: Displacement of [3H]CP-55940 from rat CB1 receptor expressed in rat brain membrane by competitive binding assay; format: cell membranes
Chain of Cannabinoid receptor 1 (Rattus norvegicus, UniProt P20272) (P20272 whole entry): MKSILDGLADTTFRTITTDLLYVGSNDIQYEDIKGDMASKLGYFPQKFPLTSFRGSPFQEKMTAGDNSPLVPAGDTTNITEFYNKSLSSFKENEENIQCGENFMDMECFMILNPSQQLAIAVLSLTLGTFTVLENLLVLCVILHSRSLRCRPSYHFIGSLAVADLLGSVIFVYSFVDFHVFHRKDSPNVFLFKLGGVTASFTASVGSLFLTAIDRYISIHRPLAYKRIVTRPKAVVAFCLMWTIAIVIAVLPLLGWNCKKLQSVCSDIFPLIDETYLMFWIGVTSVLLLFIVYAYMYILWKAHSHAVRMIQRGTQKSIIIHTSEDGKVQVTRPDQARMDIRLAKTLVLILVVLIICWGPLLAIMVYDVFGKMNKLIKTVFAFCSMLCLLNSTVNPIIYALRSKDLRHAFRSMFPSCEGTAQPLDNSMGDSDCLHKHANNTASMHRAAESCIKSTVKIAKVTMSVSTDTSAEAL

[4] = Selectivity ratio of Ki for human CB2 receptor to Ki for rat CB1 receptor
Cannabinoid receptor 2 [5] = molecular target: Cannabinoid receptor 2 (Homo sapiens, UniProt P34972); assay: Displacement of [3H]CP-55940 from human CB2 receptor expressed in HEK293 cell membrane by competitive binding assay; format: cell membranes; summary of the method: as §1
Chain of Cannabinoid receptor 2 (Homo sapiens, UniProt P34972) (P34972 whole entry): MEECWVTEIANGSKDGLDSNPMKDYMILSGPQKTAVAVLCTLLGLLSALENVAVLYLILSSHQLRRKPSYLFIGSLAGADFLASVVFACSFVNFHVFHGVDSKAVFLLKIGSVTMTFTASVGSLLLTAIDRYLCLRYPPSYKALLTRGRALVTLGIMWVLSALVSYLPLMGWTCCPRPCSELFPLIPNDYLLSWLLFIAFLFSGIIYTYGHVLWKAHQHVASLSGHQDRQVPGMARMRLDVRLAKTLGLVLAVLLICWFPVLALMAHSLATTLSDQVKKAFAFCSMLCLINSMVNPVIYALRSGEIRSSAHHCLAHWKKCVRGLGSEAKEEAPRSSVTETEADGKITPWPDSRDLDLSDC

Cannabinoid receptor 1 [6] = molecular target: Cannabinoid receptor 1 (Homo sapiens, UniProt P21554); assay: Agonist activity at human CB1 receptor transfected in human U2OS cells assessed as beta-arrestin2-GFP aggregation after 40 mins; format: cell-based
Chain of Cannabinoid receptor 1 (Homo sapiens, UniProt P21554) (P21554 whole entry): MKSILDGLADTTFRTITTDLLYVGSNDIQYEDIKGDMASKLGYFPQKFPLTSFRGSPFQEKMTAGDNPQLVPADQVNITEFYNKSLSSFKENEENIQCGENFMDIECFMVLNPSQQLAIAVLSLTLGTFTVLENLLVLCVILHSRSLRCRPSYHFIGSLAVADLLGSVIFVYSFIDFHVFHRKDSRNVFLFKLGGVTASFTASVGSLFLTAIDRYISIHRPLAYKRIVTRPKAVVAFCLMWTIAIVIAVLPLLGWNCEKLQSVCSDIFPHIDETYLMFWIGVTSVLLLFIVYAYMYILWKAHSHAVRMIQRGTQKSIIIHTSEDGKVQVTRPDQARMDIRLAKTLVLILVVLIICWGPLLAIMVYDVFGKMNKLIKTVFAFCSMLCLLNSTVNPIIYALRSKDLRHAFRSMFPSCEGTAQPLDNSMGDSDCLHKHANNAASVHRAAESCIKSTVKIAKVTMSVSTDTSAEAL

Rattus norvegicus [7] = assay: Antinociceptive activity in Sprague-Dawley rat assessed as increase in tail-flick latency period at 0.1 to 10 mg/kg, sc after 6 hrs by tail-flick test; format: functional, organism-based
Summary of the method: (§2)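 Female Sprague-Dawley rats (235–350 g; n = 5–7/group), retested at least 7 days apart. Compound was dissolved in 20% ethanol/20% emulphor/60% saline, diluted with saline, and given sc at 1.0 mL/kg. Radiant-heat tail-flick latency was measured over 6 h with a 6 s cutoff. %MPE = 100 × (test − baseline)/(6 − baseline). Dose-effect curves used each rat's maximum effect.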

Rattus norvegicus [8] = assay: Hypothermic effect in Sprague-Dawley rat assessed as decrease in core body temperature at 10 mg/kg; format: functional
Summary of the method: (§3)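 Female Sprague-Dawley rats (n = 5–7/group), minimally restrained and isolated, each with a thermistor probe inserted 7 cm and taped to the tail. Two baselines were taken 15 min apart, then sc injection (20% ethanol/20% emulphor/60% saline diluted with saline, 1.0 mL/kg). Temperature was read every 30 min for 3 h, then hourly to 6 h, as change from mean baseline.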

Rattus norvegicus [9] = assay: Antinociceptive activity in Sprague-Dawley rat assessed as increase in tail-flick latency period at 0.1 to 10 mg/kg, sc after 60 to 120 mins by tail-flick test; format: functional, organism-based; summary of the method: as §2
Rattus norvegicus [10] = assay: Hypothermic effect in sc dosed Sprague-Dawley rat assessed as decrease in core body temperature after 60 mins to 6 hrs; format: functional, organism-based; summary of the method: as §3
Rattus norvegicus [11] = assay: Hypothermic effect in Sprague-Dawley rat assessed as decrease in core body temperature at 1 mg/kg, sc measured over 6 hrs; format: functional; settings: route subcutaneous; summary of the method: as §3
Rattus norvegicus [12] = assay: Antinociceptive activity in Sprague-Dawley rat assessed as increase in tail-flick latency period at 1 mg/kg, sc by tail-flick test; format: functional, organism-based; design: dose 1 mg/kg; summary of the method: as §2

Chain of Cannabinoid receptor 2 (Mus musculus, UniProt P47936) (P47936 whole entry): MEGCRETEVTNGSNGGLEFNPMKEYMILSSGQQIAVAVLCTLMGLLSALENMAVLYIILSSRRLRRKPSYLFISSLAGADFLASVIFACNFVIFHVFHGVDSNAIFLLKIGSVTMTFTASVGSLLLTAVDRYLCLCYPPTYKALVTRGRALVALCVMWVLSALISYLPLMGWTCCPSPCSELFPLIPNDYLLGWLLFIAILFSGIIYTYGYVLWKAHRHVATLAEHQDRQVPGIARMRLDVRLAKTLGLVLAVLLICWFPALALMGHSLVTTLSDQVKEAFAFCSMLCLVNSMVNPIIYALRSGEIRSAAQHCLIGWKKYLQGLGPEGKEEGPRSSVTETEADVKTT

Compound `Cc1ccc2c(c1)-c1c(O)cc(C34CC5CC(CC(C5)C3)C4)cc1OC2(C)C` has a Ki (Cannabinoid receptor 2 [1]) of 42.2 nM, a Ratio Ki [2] of 0.7 and a Ki (Cannabinoid receptor 1 [3]) of 62 nM. The Ratio Ki [4] was 1 and the Ki (Cannabinoid receptor 2 [5]) was 63.5 nM.
`CC1(C)Oc2cc(C34CC5CC(CC(C5)C3)C4)cc(O)c2[C@@H]2C[C@H](O)CC[C@H]21` showed a Ki (Cannabinoid receptor 2 [1]) of 39.4 nM, a Ki (Cannabinoid receptor 1 [3]) of 23.9 nM and a Ki (Cannabinoid receptor 2 [5]) of 40.5 nM.
`CC1(C)Oc2cc(C34CC5CC(CC(C5)C3)C4)cc(O)c2[C@@H]2C[C@H](C=O)CC[C@H]21` showed a Ki (Cannabinoid receptor 2 [1]) of 25.7 nM, a Ratio Ki [2] of 0.5 and a Ki (Cannabinoid receptor 1 [3]) of 52.9 nM. The Ratio Ki [4] was 0.1 and the Ki (Cannabinoid receptor 2 [5]) was 5.5 nM.
For `COc1ccc2c(c1)-c1c(O)cc(C34CC5CC(CC(C5)C3)C4)cc1OC2(C)C`, the Ki (Cannabinoid receptor 2 [1]) was 950 nM, the Ratio Ki [2] was 1.9 and the Ki (Cannabinoid receptor 1 [3]) was 507 nM. It also gave a Ratio Ki [4] of 0.7 and a Ki (Cannabinoid receptor 2 [5]) of 338 nM.
With `CC1(C)Oc2cc(C34CC5CC(CC(C5)C3)C4)cc(O)c2[C@@H]2C[C@H](CC#N)CC[C@H]21` the Ki (Cannabinoid receptor 2 [1]) was 87 nM, the Ratio Ki [2] was 1.8 and the Ki (Cannabinoid receptor 1 [3]) was 48.7 nM. The Ratio Ki [4] was 2.1 and the Ki (Cannabinoid receptor 2 [5]) was 100 nM.
In the case of `CC1(C)Oc2cc(C34CC5CC(CC(C5)C3)C4)cc(O)c2-c2cc(O)ccc21`, the Ki (Cannabinoid receptor 2 [1]) is reported as 251 nM, the Ratio Ki [2] is reported as 2.8 and the Ki (Cannabinoid receptor 1 [3]) is reported as 88.6 nM. It also gave a Ratio Ki [4] of 6.2 and a Ki (Cannabinoid receptor 2 [5]) of 551 nM.
`CC1(C)Oc2cc(C34CC5CC(CC(C5)C3)C4)cc(O)c2[C@@H]2C[C@H](CCO)CC[C@H]21` showed a Ki (Cannabinoid receptor 2 [1]) of 38.4 nM, a Ratio Ki [2] of 4.5 and a Ki (Cannabinoid receptor 1 [3]) of 8.6 nM. For the same compound, the Ratio Ki [4] was 3.9 and the Ki (Cannabinoid receptor 2 [5]) was 33.3 nM.
`CC(C)(C)C(=O)OCC1=CC[C@@H]2[C@@H](C1)c1c(O)cc(C34CC5CC(CC(C5)C3)C4)cc1OC2(C)C` gave a Ki (Cannabinoid receptor 2 [1]) of 126 nM, a Ratio Ki [2] of 7.6 and a Ki (Cannabinoid receptor 1 [3]) of 16.5 nM. For the same compound, the Ratio Ki [4] was 3 and the Ki (Cannabinoid receptor 2 [5]) was 49.2 nM.
Compound `CC1(C)Oc2cc(C34CC5CC(CC(C5)C3)C4)cc(O)c2[C@@H]2C[C@H](CC=O)CC[C@H]21` has a Ki (Cannabinoid receptor 2 [1]) of 34.3 nM, a Ratio Ki [2] of 2.6 and a Ki (Cannabinoid receptor 1 [3]) of 13.2 nM. The Ratio Ki [4] was 0.8 and the Ki (Cannabinoid receptor 2 [5]) was 11.2 nM.
`CC1(C)Oc2cc(C34CC5CC(CC(C5)C3)C4)cc(O)c2[C@@H]2CC(CO)=CC[C@H]21` showed an EC50 (Cannabinoid receptor 1 [6]) of 230 nM, a Ki (Cannabinoid receptor 2 [1]) of 10.6 nM and a Ratio Ki [2] of 1.5. For the same compound, the Ki (Cannabinoid receptor 1 [3]) was 7.2 nM, the Ratio Ki [4] was 1.9 and the Ki (Cannabinoid receptor 2 [5]) was 14 nM.
Compound `CO/C=C\[C@@H]1CC[C@@H]2[C@@H](C1)c1c(O)cc(C34CC5CC(CC(C5)C3)C4)cc1OC2(C)C` has a Ki (Cannabinoid receptor 2 [1]) of 90.3 nM, a Ratio Ki [2] of 2.9 and a Ki (Cannabinoid receptor 1 [3]) of 31 nM. The Ratio Ki [4] was 2.2 and the Ki (Cannabinoid receptor 2 [5]) was 67.2 nM.
With `CC1(C)Oc2cc(C34CC5CC(CC(C5)C3)C4)cc(O)c2[C@@H]2C[C@@H](CCO)CC[C@H]21` the Ki (Cannabinoid receptor 2 [1]) was 21 nM, the Ratio Ki [2] was 0.5 and the Ki (Cannabinoid receptor 1 [3]) was 40.9 nM. It also gave a Ratio Ki [4] of 8.9 and a Ki (Cannabinoid receptor 2 [5]) of 365 nM.
Work on `CC1(C)Oc2cc(C34CC5CC(CC(C5)C3)C4)cc(O)c2[C@@H]2C[C@@H](CC=O)CC[C@H]21` yielded a Ki (Cannabinoid receptor 2 [1]) of 8.1 nM, a Ratio Ki [2] of 0.5 and a Ki (Cannabinoid receptor 1 [3]) of 17.5 nM. For the same compound, the Ratio Ki [4] was 0.4 and the Ki (Cannabinoid receptor 2 [5]) was 7.8 nM.
`CC1(C)Oc2cc(C34CC5CC(CC(C5)C3)C4)cc(O)c2[C@@H]2C[C@H](CI)CC[C@H]21` showed a Ki (Cannabinoid receptor 2 [1]) of 346 nM, a Ratio Ki [2] of 1.4 and a Ki (Cannabinoid receptor 1 [3]) of 241 nM. The Ratio Ki [4] was 1.1 and the Ki (Cannabinoid receptor 2 [5]) was 262 nM.
Compound `CC1(C)Oc2cc(C34CC5CC(CC(C5)C3)C4)cc(O)c2[C@@H]2CC(=O)CC[C@H]21` has a Ki (Cannabinoid receptor 2 [1]) of 250 nM and a Ki (Cannabinoid receptor 2 [5]) of 338 nM.
In the case of `CC1=CC[C@@H]2[C@@H](C1)c1c(O)cc(C34CC5CC(CC(C5)C3)C4)cc1OC2(C)C`, the EC50 (Cannabinoid receptor 1 [6]) is reported as 1530 nM, the Activity (Rattus norvegicus [7]) is reported as “Active” and the Activity (Rattus norvegicus [8]) is reported as “inactive”. The Activity (Rattus norvegicus [9]) was “Active”.
`CC1(C)Oc2cc(C34CC5CC(CC(C5)C3)C4)cc(O)c2-c2cc(CO)ccc21` gave an EC50 (Cannabinoid receptor 1 [6]) of 450 nM, a Ki (Cannabinoid receptor 2 [1]) of 32.3 nM and a Ratio Ki [2] of 15.4. For the same compound, the T (Rattus norvegicus [8]) was 4.1 °C, the Ki (Cannabinoid receptor 1 [3]) was 2.1 nM and the Ratio Ki [4] was 22.2. The Ki (Cannabinoid receptor 2 [5]) was 46.7 nM.
`CC1(C)Oc2cc(C34CC5CC(CC(C5)C3)C4)cc(O)c2[C@@H]2C[C@@H](CO)CC[C@H]21` showed a Ki (Cannabinoid receptor 2 [1]) of 65.1 nM, a Ratio Ki [2] of 2.2 and a Ki (Cannabinoid receptor 1 [3]) of 30.1 nM. It also gave a Ratio Ki [4] of 4 and a Ki (Cannabinoid receptor 2 [5]) of 121 nM.
For `CC1(C)Oc2cc(C34CC5CC(CC(C5)C3)C4)cc(O)c2[C@@H]2C[C@@H](O)CC[C@H]21`, the Ki (Cannabinoid receptor 2 [1]) was 255 nM, the Ki (Cannabinoid receptor 1 [3]) was 146 nM and the Ki (Cannabinoid receptor 2 [5]) was 672 nM.
`CC1(C)Oc2cc(C34CC5CC(CC(C5)C3)C4)cc(O)c2[C@@H]2C[C@@H](C=O)CC[C@H]21` gave a Ki (Cannabinoid receptor 2 [1]) of 20.1 nM, a Ratio Ki [2] of 0.4 and a Ki (Cannabinoid receptor 1 [3]) of 48.2 nM. It also gave a Ratio Ki [4] of 0.2 and a Ki (Cannabinoid receptor 2 [5]) of 9 nM.
In the case of `CC1(C)Oc2cc(C34CC5CC(CC(C5)C3)C4)cc(O)c2[C@@H]2C[C@H](CO)CC[C@H]21`, the EC50 (Cannabinoid receptor 1 [6]) is reported as 96 nM, the Activity (Rattus norvegicus [10]) is reported as “Dose-dependent effect” and the T (Rattus norvegicus [11]) is reported as 6.4 °C. For the same compound, the Activity (Rattus norvegicus [12]) was “Active”, the Ki (Cannabinoid receptor 2 [1]) was 12.1 nM and the Ratio Ki [2] was 2.5. It also gave a Ki (Cannabinoid receptor 1 [3]) of 4.9 nM, a Ratio Ki [4] of 2.3 and a Ki (Cannabinoid receptor 2 [5]) of 11.3 nM.
